The target of one assay is iNOS dimer (Mus musculus, UniProt P29477). Nature of the assay: LT-PAGE assay of iNOS dimer/monomer after inactivation. In kind it is biochemical, murine. As to conditions: native iNOS control 65 ± 5.
The target of assay [1] is T1, recombinant murine iNOS (Mus musculus, UniProt P29477). The note with it: cited from earlier work.
For assay [2], the target named is T1, recombinant murine iNOS. Nature of the assay: Hemoglobin assay for iNOS activity. In kind it is biochemical. The note with it: different concentrations of inhibitor and L-arginine.
Assay [3] deals with T2, iNOS heme cofactor (Mus musculus, UniProt P29477). The note with it: LC-electrospray MS and HPLC; cited from earlier work.
Assay [4] addresses T1, recombinant murine iNOS. Nature of the assay: Irreversible inhibition kinetics. In kind it is biochemical. As to conditions: for Inactivation (irreversible inhibition) of iNOS: qualitative; for Ki: Kitz and Wilson.
Assay [5] has as its target T2, iNOS heme cofactor. Nature of the assay: HPLC and LC/MS determination of heme and biliverdin after treatment of iNOS. It counts as biochemical, murine. As to conditions: for Biliverdin formation: HPLC with UV or MS detection; for Heme loss: qualitative. An outline of the steps:
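After iNOS treatment with test compound, biliverdin is analysed by LC/MS with diode-array detection at 401 nm. Column is C18 reversed-phase, with water and acetonitrile each containing 0.1% TFA, at 1.0 mL/min. Solvent B rises linearly from 40% to 60% over 10 min, then returns to 40% within 2 min and holds 3 min.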

Assay [6] deals with T1, recombinant murine iNOS. Nature of the assay: Determination of substrate activity. It counts as biochemical. The note with it: up to 2 mM. An outline of the steps: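 Recombinant murine iNOS expressed in E. coli. NO output is read as oxyhemoglobin oxidised to metHb, by absorbance change at 401 nm over the first 60 s at 37 °C. The mix holds NADPH 100 µM, oxyHb 0.125 mg/mL and tetrahydrobiopterin 10 µM in 100 mM Hepes pH 7.4. Test compound is tested up to 2 mM. The reaction starts on adding enzyme.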

In assay [7] the target is T1, recombinant murine iNOS. Nature of the assay: HPLC / LC/MS of amino acid metabolites from inactivation mixtures. In kind it is biochemical. The note with it: OPA/MCE derivatization HPLC. The method, boiled down: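 E. coli-expressed murine iNOS is incubated with test compound (2 mM stock), NADPH (39 mM stock), H4B (8 mM stock), catalase and glycerol in Hepes 100 mM pH 7.4 for 3 h at 37 °C. Aliquots are derivatised with o-phthalaldehyde/2-mercaptoethanol (20:1 v/v). Separation is C18 reversed-phase HPLC, 50 mM sodium acetate pH 5.9 to 80% methanol gradient, 1.0 mL/min, detection at 340 nm.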

For another assay, the system named is NOS. The note with it: cited from earlier work.

“Also recorded” adds a separate entry of the source. Like-named read-outs stand apart in the source and are kept apart here.

T1 sequence (P29477 whole entry): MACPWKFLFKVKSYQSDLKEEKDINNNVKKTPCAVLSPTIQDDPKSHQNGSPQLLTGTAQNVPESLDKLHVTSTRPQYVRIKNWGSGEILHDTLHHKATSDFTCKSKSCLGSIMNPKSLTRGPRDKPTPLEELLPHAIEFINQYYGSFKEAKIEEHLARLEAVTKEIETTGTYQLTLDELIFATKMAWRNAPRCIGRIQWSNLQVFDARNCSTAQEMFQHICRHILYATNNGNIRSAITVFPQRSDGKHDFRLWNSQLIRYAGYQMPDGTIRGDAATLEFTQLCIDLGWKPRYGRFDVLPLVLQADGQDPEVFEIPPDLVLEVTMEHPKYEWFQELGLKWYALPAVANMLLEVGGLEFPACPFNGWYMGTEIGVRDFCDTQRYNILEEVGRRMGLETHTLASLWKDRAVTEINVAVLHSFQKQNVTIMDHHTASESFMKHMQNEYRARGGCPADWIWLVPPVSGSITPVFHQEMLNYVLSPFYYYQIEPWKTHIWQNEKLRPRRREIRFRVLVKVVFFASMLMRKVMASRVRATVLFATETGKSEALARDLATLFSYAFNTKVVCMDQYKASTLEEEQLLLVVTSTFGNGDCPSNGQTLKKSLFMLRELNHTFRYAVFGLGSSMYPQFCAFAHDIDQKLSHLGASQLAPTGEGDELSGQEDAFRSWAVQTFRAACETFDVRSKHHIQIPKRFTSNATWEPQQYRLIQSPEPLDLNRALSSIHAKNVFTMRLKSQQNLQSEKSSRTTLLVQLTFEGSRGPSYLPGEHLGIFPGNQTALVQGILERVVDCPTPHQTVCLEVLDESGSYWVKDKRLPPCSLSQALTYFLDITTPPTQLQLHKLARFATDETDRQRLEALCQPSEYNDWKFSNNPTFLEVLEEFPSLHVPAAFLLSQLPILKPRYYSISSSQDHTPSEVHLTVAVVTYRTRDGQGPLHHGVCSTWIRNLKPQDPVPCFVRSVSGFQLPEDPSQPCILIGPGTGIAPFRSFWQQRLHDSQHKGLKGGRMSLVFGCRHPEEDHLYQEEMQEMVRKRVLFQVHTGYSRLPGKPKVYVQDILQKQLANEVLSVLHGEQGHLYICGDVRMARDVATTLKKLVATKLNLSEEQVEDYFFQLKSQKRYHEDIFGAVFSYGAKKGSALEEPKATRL

With `CC(=N)NCCC[C@H](N)C(=O)O` [Compound 4, N^5-(1-iminoethyl)-L-ornithine], the “% iNOS Dimer remaining after inactivation” value (from here on “% iNOS Dimer remaining”) on iNOS dimer stood at 51 ± 4%. At recombinant murine iNOS [1], the “Inactivation of iNOS” value was “time-, concentration-, and NADPH-dependent iNOS inactivator”. Also, the Inhibition type entry at recombinant murine iNOS [2] is recorded as “competitive”. Besides, on iNOS heme cofactor [3], the “Conversion of active site heme in iNOS to biliverdin” value is “convert the active site heme in iNOS to biliverdin IXα”.
In general, kinact refers to the maximal first-order rate at which the target is inactivated. In general, kinact/KI refers to the maximal inactivation rate divided by the concentration that gives half of it. For `[2H]C([2H])([2H])C([2H])([2H])C(=N)NCCC[C@H](N)C(=O)O` [Compound 26, (S)-2-amino-5-(propanimidamido-2,2,3,3,3-d5)pentanoic acid], at recombinant murine iNOS [4], the maximal inactivation rate constant (kinact) is 0.073 min⁻¹, the second-order inactivation constant (kinact/KI) is 4.42 M⁻¹ s⁻¹ and the “Inactivation (irreversible inhibition) of iNOS” value is recorded as “inactivated iNOS”. In addition, on recombinant murine iNOS [4] (8 versus 26), the “H/D ratio of KI” value came to 0.884 ± 0.068.
For the compound `CCC(=N)NCCC[C@H](N)C(=O)O` [Compound 8], at iNOS heme cofactor [5], the “Heme lost by incubation with iNOS” value is below 5%, the Biliverdin formation entry was “No apparent heme loss or biliverdin formation; also recorded: no biliverdin could be detected” and the Heme loss result is reported as “No apparent heme loss”. Besides, the “Substrate activity (NO generation / products)” value at recombinant murine iNOS [6] is given as “no nitric oxide was formed”. Besides, the “% iNOS Dimer remaining” value at iNOS dimer was determined as 46 ± 2%. Besides, the “Metabolites from inactivation of iNOS” value at recombinant murine iNOS [7] is listed as “none was detected; also recorded: no 22 was observed”. At recombinant murine iNOS [4] (iNOS inactivation), the kinact/KI came to 5.17 ± 0.467 M⁻¹ s⁻¹ and the Ki amounted to 243 ± 31.4 µM. Further, the kinact on recombinant murine iNOS [4] (iNOS inactivation, 37 °C) is 0.0743 ± 0.0073 min⁻¹. Also, the “Inactivation (irreversible inhibition) of iNOS” value at recombinant murine iNOS [4] was “inactivators; also recorded: irreversible inhibitors; also recorded: weak irreversible inhibition; also recorded: time-, concentration-, and NADPH-dependent inhibitor”.
In the case of `CN=C(NC)NCCCC(N)C(=O)O` (stereo not shown) [Compound 6b, N^ω,N’^ω-dimethylarginine], the NOS inhibition result in the assay on NOS was “inactive”.
Turning to `CC(C)C(=N)NCCC[C@H](N)C(=O)O` [Compound 10], the “Inactivation (irreversible inhibition) of iNOS” value at recombinant murine iNOS [4] is on record as “No inactivation was observed”.
For `CCCC(=N)NCCC[C@H](N)C(=O)O` [Compound 9], at iNOS heme cofactor [5], the “Heme lost by incubation with iNOS” value is listed as below 5%, the Biliverdin formation entry is “No apparent heme loss or biliverdin formation; also recorded: no biliverdin could be detected” and the Heme loss entry is “No apparent heme loss”. The “Substrate activity (NO generation / products)” value at recombinant murine iNOS [6] is given as “no nitric oxide was formed”. The “% iNOS Dimer remaining” value on iNOS dimer is reported as 47 ± 5%. Also, the “Metabolites from inactivation of iNOS” value on recombinant murine iNOS [7] is recorded as “none was detected”. At recombinant murine iNOS [4] (iNOS inactivation), the kinact/KI is 3.3 ± 0.16 M⁻¹ s⁻¹ and the Ki was 674 ± 80 µM. For the same compound, the kinact on recombinant murine iNOS [4] (iNOS inactivation, 37 °C) stood at 0.131 ± 0.0095 min⁻¹. Also, the “Inactivation (irreversible inhibition) of iNOS” value on recombinant murine iNOS [4] is listed as “inactivators; also recorded: irreversible inhibitors; also recorded: weak irreversible inhibition”.
As to `N=CNCCC[C@H](N)C(=O)O` [Compound 7], on recombinant murine iNOS [6], the “Substrate activity (NO generation / products)” value was “does not act as a substrate”. Further, the “Inactivation (irreversible inhibition) of iNOS” value on recombinant murine iNOS [4] was “does not act as a substrate or as an inactivator; also recorded: did not inactivate iNOS”.
`CN=C(NC)NCCCC(N)C(=O)O` (stereo not shown) [Compound 6a, N^ω, N^ωω-dimethylarginine]: in the assay on NOS, the NOS inhibition result is “endogenous NOS inhibitor”.
With `CC(=N)NCc1cccc(CN)c1` [Compound 1400W, N-(3-(aminomethyl)benzyl)acetamidine], the “Conversion of active site heme in iNOS to biliverdin” value at iNOS heme cofactor [3] is recorded as “convert the active site heme in iNOS to biliverdin IXα”.

The record behind these values is paper PMC4410366 (Biochemistry, 2015).
